{"source": "ChEMBL document CHEMBL1155469", "about": "“Peptide nucleic acids conjugated to short basic peptides show improved pharmacokinetics and antisense activity in adipose tissue” (J Med Chem, 2010)", "key": {"Mus musculus [1]": {"test_system": "Mus musculus", "assay": "Inhibition of PTEN expression in Balb/C mouse kidney assessed as increase in mRNA levels at 8.25 mg/kg, ip administered thrice a week for 2 weeks measured 48 hrs after last dose […]", "type": "functional, organism-based", "parameters": "dose 8.25 mg/kg", "in_short": "(§1)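 Male Balb/c mice, n=4 per group, dosed i.p. in PBS and sacrificed 48 h after last dose. Liver, kidney and adipose tissue homogenised at once in 4 M guanidine isothiocyanate, 25 mM EDTA, 50 mM Tris-HCl pH 6. RNA purified on columns and run by fluorescence-based quantitative RT-PCR. Target transcript levels normalised to cyclophilin A and expressed relative to saline-treated controls.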"}, "Mus musculus [2]": {"test_system": "Mus musculus", "assay": "Inhibition of PTEN expression in Balb/C mouse adipose tissue assessed as increase in mRNA levels at 8.25 mg/kg, ip administered thrice a week for 2 weeks measured 48 hrs after last dose by […]", "type": "functional, organism-based", "parameters": "dose 8.25 mg/kg", "in_short": "as §1"}, "Mus musculus [3]": {"test_system": "Mus musculus", "assay": "Acute toxicity in Balb/C mouse assessed as reduction in body weight at 8.5 mg/kg, ip administered thrice a week for 2 weeks measured 48 hrs after last dose", "type": "organism-based", "parameters": "dose 8.5 mg/kg, route intraperitoneal", "conditions": "in vivo", "in_short": "(§2)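 Male Balb/c mice aged 6–8 weeks, n=4 per group, dosed i.p. with compound suspended in PBS and filter sterilized, 10 ul/g body weight. Body weight tracked throughout the live phase. Under isoflurane anaesthesia, terminal cardiac-puncture bleed; serum taken for transaminases and other chemistries. Sacrifice by cervical dislocation 48 h after last dose, with liver and spleen weighed at necropsy. Kidneys examined by histopathology.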"}, "Mus musculus [4]": {"test_system": "Mus musculus", "assay": "Inhibition of PTEN expression in Balb/C mouse liver assessed as increase in mRNA levels at 8.25 mg/kg, ip administered thrice a week for 2 weeks measured 48 hrs after last dose […]", "type": "functional, organism-based", "parameters": "dose 8.25 mg/kg", "in_short": "as §1"}, "Mus musculus [5]": {"test_system": "Mus musculus", "assay": "Acute toxicity in Balb/C mouse assessed as necrosis in kidney at 33 mg/kg, ip administered thrice a week for 2 weeks measured 48 hrs after last dose", "type": "organism-based", "parameters": "dose 33 mg/kg, route intraperitoneal", "conditions": "in vivo", "in_short": "as §2"}, "Mus musculus [6]": {"test_system": "Mus musculus", "assay": "Inhibition of PTEN expression in Balb/C mouse kidney assessed as increase in mRNA levels at 33 mg/kg, ip administered as single dose measured 48 hrs after last dose […]", "type": "functional, organism-based", "parameters": "dose 33 mg/kg", "in_short": "as §1"}, "Mus musculus [7]": {"test_system": "Mus musculus", "assay": "Acute toxicity in Balb/C mouse assessed as necrosis in kidney at 8.5 mg/kg, ip administered thrice a week for 2 weeks measured 48 hrs after last dose", "type": "organism-based", "parameters": "dose 8.5 mg/kg, route intraperitoneal", "conditions": "in vivo", "in_short": "as §2"}, "Mus musculus [8]": {"test_system": "Mus musculus", "assay": "Acute toxicity in Balb/C mouse assessed as reduction in body weight at 33 mg/kg, ip administered thrice a week for 2 weeks measured 48 hrs after last dose", "type": "organism-based", "parameters": "dose 33 mg/kg, route intraperitoneal", "conditions": "in vivo", "in_short": "as §2"}, "Mus musculus [9]": {"test_system": "Mus musculus", "assay": "Inhibition of IR expression in Balb/C mouse adipose tissue assessed as upregulation of IR-A transcript at 6.0 umol/kg, ip administered thrice a week for 2 weeks measured 48 hrs after last dose by […]", "type": "functional", "parameters": "scale not given: the % may be the effect or the level left", "in_short": "as §1"}, "Mus musculus [10]": {"test_system": "Mus musculus", "assay": "Inhibition of IR expression in Balb/C mouse kidney assessed as reduction in IR-B transcript at 6.0 umol/kg, ip administered thrice a week for 2 weeks measured 48 hrs after last dose […]", "type": "functional, organism-based", "in_short": "as §1"}, "Mus musculus [11]": {"test_system": "Mus musculus", "assay": "Inhibition of IR expression in Balb/C mouse kidney assessed as reduction in IR-B transcript at 1.5 umol/kg, ip administered thrice a week for 2 weeks measured 48 hrs after last dose […]", "type": "functional, organism-based", "in_short": "as §1"}, "Mus musculus [12]": {"test_system": "Mus musculus", "assay": "Acute toxicity in Balb/C mouse assessed as change in spleen weight at 1.5 to 6.0 umol/kg, ip administered thrice a week for 2 weeks measured 48 hrs after last dose", "type": "organism-based", "conditions": "in vivo", "in_short": "as §2"}, "Mus musculus [13]": {"test_system": "Mus musculus", "assay": "Acute toxicity in Balb/C mouse assessed as change in plasma chemistry at 1.5 to 6.0 umol/kg, ip administered thrice a week for 2 weeks measured 48 hrs after last dose", "type": "organism-based", "conditions": "in vivo", "in_short": "as §2"}, "Mus musculus [14]": {"test_system": "Mus musculus", "assay": "Inhibition of IR expression in Balb/C mouse kidney assessed as upregulation of IR-A transcript at 6.0 umol/kg, ip administered thrice a week for 2 weeks measured 48 hrs after last dose […]", "type": "functional, organism-based", "in_short": "as §1"}, "Mus musculus [15]": {"test_system": "Mus musculus", "assay": "Inhibition of IR expression in Balb/C mouse liver assessed as upregulation of IR-A transcript at 6.0 umol/kg, ip administered thrice a week for 2 weeks measured 48 hrs after last dose by quantitative RT-PCR analysis"}, "Mus musculus [16]": {"test_system": "Mus musculus", "assay": "Acute toxicity in Balb/C mouse assessed as reduction in body weight at 1.5 to 6.0 umol/kg, ip administered thrice a week for 2 weeks measured 48 hrs after last dose", "type": "organism-based", "conditions": "in vivo", "in_short": "as §2"}, "Mus musculus [17]": {"test_system": "Mus musculus", "assay": "Inhibition of IR expression in Balb/C mouse adipose tissue assessed as reduction in IR-B transcript at 6.0 umol/kg, ip administered thrice a week for 2 weeks measured 48 hrs after last dose […]", "type": "functional", "parameters": "scale not given: the % may be the effect or the level left", "in_short": "as §1"}, "Mus musculus [18]": {"test_system": "Mus musculus", "assay": "Acute toxicity in Balb/C mouse assessed as reduction in body weight at 10.5 umol/kg, ip administered thrice a week for 2 weeks measured 48 hrs after last dose", "type": "organism-based", "conditions": "in vivo", "in_short": "as §2"}, "Mus musculus [19]": {"test_system": "Mus musculus", "assay": "Acute toxicity in Balb/C mouse assessed as change in liver weight at 1.5 to 6.0 umol/kg, ip administered thrice a week for 2 weeks measured 48 hrs after last dose", "type": "organism-based", "conditions": "in vivo", "in_short": "as §2"}, "Mus musculus [20]": {"test_system": "Mus musculus", "assay": "Inhibition of IR expression in Balb/C mouse liver assessed as upregulation of IR-A transcript at 1.5 umol/kg, ip administered thrice a week for 2 weeks measured 48 hrs after last dose by quantitative RT-PCR analysis"}, "Mus musculus [21]": {"test_system": "Mus musculus", "assay": "Inhibition of IR expression in Balb/C mouse kidney assessed as upregulation of IR-A transcript at 1.5 umol/kg, ip administered thrice a week for 2 weeks measured 48 hrs after last dose […]", "type": "functional, organism-based", "in_short": "as §1"}}, "note": "Active and inactive are the calls of the source. The calls are words filed in the database; no cut-off is given here."}
{"smiles": "Cc1cn(CC(=O)N(CCNC(=O)CN(CCNC(=O)[C@H](CCCCN)N(CCNC(=O)CNC(=O)[C@@H](CCCCN)NC(=O)[C@@H](CCCCN)NC(=O)[C@@H](C)NC(=O)[C@@H](CC(C)C)NC(=O)[C@@H](CCCCN)NC(=O)[C@@H](CC(C)C)NC(=O)[C@@H](C)NC(=O)[C@@H](C)NC(=O)[C@@H](CCCCN)NC(=O)[C@@H](CC(C)C)NC(=O)[C@@H](CC(C)C)NC(=O)[C@@H](CCCCN)NC(=O)[C@H](N)CCCCN)C(=O)Cn2cc(C)c(=O)[nH]c2=O)C(=O)Cn2ccc(N)nc2=O)CC(=O)NCCN(CC(=O)NCCN(CC(=O)NCCN(CC(=O)NCCN(CC(=O)NCCN(CC(=O)NCCN(CC(=O)NCCN(CC(=O)NCCN(CC(=O)NCCN(CC(=O)NCCN(CC(=O)NCCN(CC(=O)NCCN(CC(=O)NCCN(CC(=O)N[C@@H](CCCCN)C(N)=O)C(=O)Cn2cnc3c(N)ncnc32)C(=O)Cn2ccc(N)nc2=O)C(=O)Cn2cnc3c(N)ncnc32)C(=O)Cn2cc(C)c(=O)[nH]c2=O)C(=O)Cn2ccc(N)nc2=O)C(=O)Cn2cc(C)c(=O)[nH]c2=O)C(=O)Cn2cnc3c(N)ncnc32)C(=O)Cn2ccc(N)nc2=O)C(=O)Cn2cnc3c(N)ncnc32)C(=O)Cn2ccc(N)nc2=O)C(=O)Cn2cnc3c(=O)[nH]c(N)nc32)C(=O)Cn2cnc3c(N)ncnc32)C(=O)Cn2ccc(N)nc2=O)c(=O)[nH]c1=O", "values": [{"measurement": "Activity", "setting": "Mus musculus [1]", "result": "inactive"}, {"measurement": "Activity", "setting": "Mus musculus [2]", "result": "inactive"}, {"measurement": "Activity", "setting": "Mus musculus [3]", "result": "Toxic"}, {"measurement": "Activity", "setting": "Mus musculus [4]", "result": "inactive"}, {"measurement": "Activity", "setting": "Mus musculus [5]", "result": "Toxic"}, {"measurement": "Activity", "setting": "Mus musculus [6]", "result": "inactive"}, {"measurement": "Activity", "setting": "Mus musculus [7]", "result": "Toxic"}, {"measurement": "Activity", "setting": "Mus musculus [8]", "result": "Toxic"}]}
{"smiles": "Cc1cn(CC(=O)N(CCNC(=O)CN(CCNC(=O)CN(CCNC(=O)CN(CCNC(=O)CN(CCNC(=O)CN(CCNC(=O)CN(CCNC(=O)CN(CCNC(=O)[C@H](CCCCN)N(CCNC(=O)CN(CCNC(=O)CN(CCNC(=O)CN(CCNC(=O)[C@H](CCCCN)NC(=O)[C@H](CCCCN)NC(=O)[C@H](CCCCN)NC(=O)[C@H](CCCCN)NC(=O)[C@H](CCCCN)NC(=O)[C@H](CCCCN)NC(=O)[C@H](CCCCN)NC(=O)[C@@H](N)CCCCN)C(=O)Cn2cnc3c(N)ncnc32)C(=O)Cn2ccc(N)nc2=O)C(=O)Cn2ccc(N)nc2=O)C(=O)Cn2cc(C)c(=O)[nH]c2=O)C(=O)Cn2cnc3c(N)ncnc32)C(=O)Cn2ccc(N)nc2=O)C(=O)Cn2cc(C)c(=O)[nH]c2=O)C(=O)Cn2cnc3c(=O)[nH]c(N)nc32)C(=O)Cn2cc(C)c(=O)[nH]c2=O)C(=O)Cn2ccc(N)nc2=O)C(=O)Cn2ccc(N)nc2=O)CC(=O)NCCN(CC(=O)NCCN(CC(=O)NCCN(CC(=O)NCCN(CC(=O)NCCN(CC(=O)NCCN(CC(=O)NCCN(CC(=O)NCCN(CC(=O)N[C@@H](CCCCN)C(N)=O)C(=O)Cn2cnc3c(N)ncnc32)C(=O)Cn2ccc(N)nc2=O)C(=O)Cn2ccc(N)nc2=O)C(=O)Cn2cnc3c(N)ncnc32)C(=O)Cn2ccc(N)nc2=O)C(=O)Cn2cnc3c(=O)[nH]c(N)nc32)C(=O)Cn2cnc3c(=O)[nH]c(N)nc32)C(=O)Cn2ccc(N)nc2=O)c(=O)[nH]c1=O", "values": [{"measurement": "Activity", "setting": "Mus musculus [9]", "result": 200, "unit": "%"}, {"measurement": "Activity", "setting": "Mus musculus [10]", "result": "inactive"}, {"measurement": "Activity", "setting": "Mus musculus [11]", "result": "inactive"}, {"measurement": "Activity", "setting": "Mus musculus [12]", "result": "Non-toxic"}, {"measurement": "Activity", "setting": "Mus musculus [13]", "result": "Non-toxic"}, {"measurement": "Activity", "setting": "Mus musculus [14]", "result": "Active"}, {"measurement": "Activity", "setting": "Mus musculus [15]", "result": "Active"}, {"measurement": "Activity", "setting": "Mus musculus [16]", "result": "Non-toxic"}, {"measurement": "Activity", "setting": "Mus musculus [17]", "result": 50, "unit": "%"}, {"measurement": "Activity", "setting": "Mus musculus [18]", "result": "Toxic"}, {"measurement": "Activity", "setting": "Mus musculus [19]", "result": "Non-toxic"}, {"measurement": "Activity", "setting": "Mus musculus [20]", "result": "Active"}, {"measurement": "Activity", "setting": "Mus musculus [21]", "result": "Active"}]}
